Assay results: PubChem BioAssay
The source made the active and inactive calls.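 How the source made its calls, unless noted: active means a full or partial loss of lipid-probe fluorescence in the fish gall bladder, intestine or both, judged by eye; inactive means no fluorescence loss, or compound toxic to the fish.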

Experiments:
[1] = inhibitors of TNFa-induced NFkB p65 translocation, primary screen, imaging, HUVEC, MLSMR starter and 10KST1 sets (AID 438;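 active means inhibition above 20% together with a positive visual image hit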;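 further: compound added about 3h40 before a 20 min TNFalpha stimulation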;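 on inhibition: signal is the nuclear over cytoplasmic p65 intensity ratio per well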); conditions: HUVEC TNFa-induced p65 nuclear translocation; cell count: measured here: nuclei count (cytotoxicity indicator), at 2.08 µM; inhibition: at 2 µM, stronger effect = higher value, 0% TNFa-plus-vehicle, 100% no-TNFa wells
[2] = inhibitors of E-selectin induction by TNFa, primary screen, imaging, HUVEC, immunofluorescence, MLSMR starter and 10KST1 sets (AID 487;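 active means visually confirmed hit in the image check and inhibition above 20%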;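 on inhibition: signal is fraction of cell area covered by stained E-selectin grains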;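 on nuclei count: 100% = median nuclei count of all wells on the same plate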); conditions: HUVEC TNFalpha-induced E-selectin immunofluorescence imaging, at 2 µM; inhibition: stronger effect = higher value; nuclei count: measured here: cell number, toxicity
[3] = DUSP6 inhibitors restoring Erk phosphorylation by chemical complementation, primary imaging in DUSP6-transfected HeLa (AID 609;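 active means compounds giving at least 50% inhibition in the cell-based MKP-3 phosphatase rescue imaging test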;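 on inhibition: phospho-Erk level distribution per well compared with pooled transfected vehicle control wells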); conditions: HeLa MKP-3 transfected, phospho-Erk imaging KS statistic, at 10 µM, cells stimulated with TPA for 15 min
[4] = biological target: Dual specificity protein phosphatase 6 (Homo sapiens) (UniProt Q16828); test: as above; conditions: HeLa MKP-3 transfected, phospho-Erk imaging KS statistic; at 10 µM; stronger effect = higher value; cells stimulated with TPA for 15 min
[5] = biological target: Voltage-gated potassium channel subunit beta-2 (Rattus norvegicus) (UniProt P62483); test: KvBeta enzyme negative modulators, primary screen, biochemical, NADPH fluorescence (AID 622;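 active means fluorescence slope higher than the sample average by over 3 SD, cut at about -0.22 in these data, passing the limit was not always enough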;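 further: slope of raw intensity against log time taken from 70 to 1610 s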); conditions: recombinant KvBeta, 4-cyanobenzaldehyde reduction, at 10 µM, stronger effect = higher value
[6] = biological target: Voltage-gated potassium channel subunit beta-2 (Rattus norvegicus) (UniProt P62483); test: KvBeta positive modulators, primary screen, biochemical, NADPH fluorescence (AID 623;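 active means NADPH fluorescence slope more negative than the mean of all samples by about 3 SD, 99.7% confidence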;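 further: fluorescence intensity change per second fitted from 20 to 320 s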); conditions: Recombinant KvBeta, NADPH fluorescence decrease slope, 10 min; at 10 µM; stronger effect = lower value
[7] = biological target: Muscarinic acetylcholine receptor M4 (Homo sapiens) (UniProt P08173); test: compounds altering M4/GIRK thallium flux, either direction, primary screen, M4 allosteric agonist project, cell-based, HEK293 M4/GIRK, BTC-AM (AID 625;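 active means fluorescence slope after compound addition differing from the mean of all tested samples at 99.7% confidence, mostly higher but some lower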;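 further: thallium influx through GIRK channels coupled to M4 in HEK293 cells with BTC-AM dye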); conditions: at 10 µM, actives lie on both sides
How it was run: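 System: HEK293 cells with M4 receptor and GIRK channels | Incubation: Cells overnight at 37 °C, BTC-AM loading 1 h, reads 2 min total | Technique: Kinetic BTC-AM fluorescence sampled at 1 Hz, 10 s pre-addition baseline | Measure: Post-addition slope, 15–24 s, of baseline-normalized fluorescence | Control set: Carbachol positive, DMSO negative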

[8] = inhibitors of larval lipid processing in zebrafish, primary screen, whole organism, PED6 fluorescence, gall bladder and intestine (AID 686); conditions: Zebrafish larvae PED6 lipid processing, fluorescence scoring; screened at 20 µM (by protocol);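 further: larvae 5 to 7 days old with five fish per well; signal comes from phospholipase A2 cleavage of quenched PED6 carried via bile; overnight exposure to compound and PED6 before scoring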
How it was run: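 Test system – live zebrafish larvae aged 5-7 days, whole organism · Buffer or medium – E3 fish medium · Reagent – quenched phospholipase substrate PED6, 100 nM final, ingested by larvae · Doses – 20 µM single dose · Incubation – overnight compound and PED6 incubation · Technique – visual fluorescence microscopy scoring of gall bladder, gut · Read-out basis – visual per-well fluorescence inhibition score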

[9] = inhibitors of Chlamydomonas gravitaxis, primary screen, whole organism, Chlamydomonas reinhardtii, WT vs cilia-less mutant, absorbance, 96-well (AID 463189;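 active means inhibition at or above 50% relative to wild type and mutant plate controls; inactive means inhibition below 50%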;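 further: 0% = wild type cc124 cells in DMSO and 100% = ciliumless bld1 mutant cells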); conditions: OD600 absorbance, 2 days, at 10 µM, stronger effect = higher value
[10] = measured here: cell density z-score
[11] = measured here: nuclear c-Myc green intensity z-score
[12] = measured here: nuclear pErk red intensity z-score, stronger effect = higher value

Sequence of Muscarinic acetylcholine receptor M4 (Homo sapiens) (P08173 whole entry, looked up): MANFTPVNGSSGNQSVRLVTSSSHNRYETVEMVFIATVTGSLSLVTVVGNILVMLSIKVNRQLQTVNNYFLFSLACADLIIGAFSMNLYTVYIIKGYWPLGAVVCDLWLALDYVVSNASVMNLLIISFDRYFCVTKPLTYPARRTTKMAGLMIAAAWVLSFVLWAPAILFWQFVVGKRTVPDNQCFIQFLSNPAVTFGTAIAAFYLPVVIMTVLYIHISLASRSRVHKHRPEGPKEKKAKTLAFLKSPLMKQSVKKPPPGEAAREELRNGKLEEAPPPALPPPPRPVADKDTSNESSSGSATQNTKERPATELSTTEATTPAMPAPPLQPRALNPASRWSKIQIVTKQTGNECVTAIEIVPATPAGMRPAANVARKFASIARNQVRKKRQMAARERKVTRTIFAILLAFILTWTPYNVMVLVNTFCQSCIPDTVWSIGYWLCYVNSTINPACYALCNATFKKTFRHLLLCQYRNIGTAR
Sequence of Voltage-gated potassium channel subunit beta-2 (Rattus norvegicus) (P62483 whole entry, looked up): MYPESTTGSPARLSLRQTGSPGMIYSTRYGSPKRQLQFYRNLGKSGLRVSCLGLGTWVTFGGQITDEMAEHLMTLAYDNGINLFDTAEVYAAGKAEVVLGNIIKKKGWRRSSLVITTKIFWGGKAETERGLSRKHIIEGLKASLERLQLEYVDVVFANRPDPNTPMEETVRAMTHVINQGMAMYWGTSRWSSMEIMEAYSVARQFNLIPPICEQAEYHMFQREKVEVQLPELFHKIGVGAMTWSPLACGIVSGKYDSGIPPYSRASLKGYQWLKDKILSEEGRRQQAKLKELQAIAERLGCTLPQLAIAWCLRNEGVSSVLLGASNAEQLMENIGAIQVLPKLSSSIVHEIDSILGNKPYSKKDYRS
Sequence of Dual specificity protein phosphatase 6 (Homo sapiens) (Q16828 whole entry, looked up): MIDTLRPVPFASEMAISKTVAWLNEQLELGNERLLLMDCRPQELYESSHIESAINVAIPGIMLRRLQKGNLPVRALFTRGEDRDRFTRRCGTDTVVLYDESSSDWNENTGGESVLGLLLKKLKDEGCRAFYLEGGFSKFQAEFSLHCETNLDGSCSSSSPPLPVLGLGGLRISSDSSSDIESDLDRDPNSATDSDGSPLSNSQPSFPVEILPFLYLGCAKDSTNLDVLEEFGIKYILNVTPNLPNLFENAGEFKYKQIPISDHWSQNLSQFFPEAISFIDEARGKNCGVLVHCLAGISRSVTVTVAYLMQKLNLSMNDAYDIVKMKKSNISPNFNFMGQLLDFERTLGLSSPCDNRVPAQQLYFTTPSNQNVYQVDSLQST

SMILES	cell count [1]	inhibition [1]	inhibition [2]	nuclei count [2]	z-score [3, 10]	z-score [3, 11]	z-score [3, 12]	inhibition [4]	fluorescence slope [5]	NADPH fluorescence slope [6]	fluorescence slope [7]	outcome [8]	inhibition [9]
COc1cc(/C=N/n2nnnc2N)ccc1O	594	-13% (inactive)	-19.6% (inactive)	150%	0.109	-0.705	-0.571	17.7% (inactive)	-0.448 (inactive)	-0.000221 (inactive)	0.00627 (inactive)	inactive	14% (inactive)
N#Cc1nc(COc2ccccc2F)oc1NCCCn1ccnc1	465	-4% (inactive)	-87.7% (inactive)	136%	-0.925	1.53	1.43	-0.624% (inactive)	-0.414 (inactive)	-2.3e-05 (inactive)	0.00507 (inactive)	inactive	-8.85% (inactive)
C=CCOC(=O)C1=C(C)NC(SCC(=O)Nc2ccc(C)c(Cl)c2)=C(C#N)C1c1ccco1 (configuration not stated)	654	-12.4% (inactive)	-141% (inactive)	165%	0.0936	-0.359	0.4	10.1% (inactive)	-0.465 (inactive)	-2.6e-05 (inactive)	0.00959 (inactive)	inactive	6.54% (inactive)
CN1CCc2c(c3c(n2C)CCN(C)[C@@H]3c2cccnc2)[C@H]1c1cccnc1	406	-15.1% (inactive)	-320% (inactive)	159%	0.329	-0.347	0.296	15.4% (inactive)	-0.478 (inactive)	-5.4e-05 (inactive)	0.00388 (inactive)	inactive; toxic	5.73% (inactive)
CC1(C)Cc2c(C#N)c(N3CCOCC3)nc(Cc3ccccc3)c2CO1	582	-0.5% (inactive)	-122% (inactive)	132%	-0.332	-0.948	-0.693	-3.95% (inactive)	-0.445 (inactive)	-5.6e-05 (inactive)	0.00448 (inactive)	inactive	17.6% (inactive)
C=CCOc1ccc(C2/C(=C(\O)c3ccc(F)cc3)C(=O)C(=O)N2CCCN(C)C)cc1 (configuration not stated)	672	-13.7% (inactive)	-142% (inactive)	172%	1.58	1.06	-0.378	4.25% (inactive)	-0.451 (inactive)	-4.3e-05 (inactive)	0.00492 (inactive)	inactive	14.7% (inactive)
Cc1ccc(N2C(=O)CC(Cn3nc(C)cc3C)C2=O)cc1 (configuration not stated)	471	-3.4% (inactive)	5.8% (inactive)	98.6%	0.966	-0.538	-0.159	11.9% (inactive)	-0.387 (inactive)	-2e-06 (inactive)	0.00565 (inactive)	inactive	25.4% (inactive)
COc1ccc(-c2nc3c(Br)c(N)c(Br)cc3o2)cc1	497	-7.6% (inactive)	-77.2% (inactive)	140%	0.844	-1.44	0.173	-1.98% (inactive)	-0.404 (inactive)	-2.1e-05 (inactive)	0.0064 (inactive)	inactive	14.6% (inactive)
COC(=O)C(NC(=O)c1ccco1)(Nc1ccc(Br)cn1)C(F)(F)F (configuration not stated)	717	-8.8% (inactive)	13.2% (inactive)	147%	-0.772	-0.373	1.11	-5.81% (inactive)	-0.457 (inactive)	-6.6e-05 (inactive)	0.00446 (inactive)	inactive	4.54% (inactive)
Cn1c(=O)c2c(nc(NCc3ccc4c(c3)OCO4)n2Cc2ccccc2)n(C)c1=O	656	-20.1% (inactive)	-108% (inactive)	96.2%	-0.797	-1.34	-1.17	-7.93% (inactive)	-0.5 (inactive)	-0.000109 (inactive)	0.00776 (inactive)	inactive	-2.21% (inactive)
CC1(C)Cc2c(sc3nc(SCC(=O)NCc4ccco4)n(-c4ccccc4)c(=O)c23)CS1	501	-2.3% (inactive)	-158% (inactive)	112%	-1.09	-0.43	0.302	1.98% (inactive)	-0.431 (inactive)	-4.8e-05 (inactive)	0.00628 (inactive)	inactive	-14.1% (inactive)
CCSc1nc2sc3c(c2c(=O)n1C1CCCCC1)CCN(C)C3	364	-10% (inactive)	-37.3% (inactive)	101%	-0.995	0.578	0.504	-8.59% (inactive)	-0.419 (inactive)	-6.1e-05 (inactive)	0.00313 (inactive)	inactive	-2.62% (inactive)
CCN(CC)Cc1cc(C(C)=O)ccc1OCC(C)C	639	1.8% (inactive)	3.7% (inactive)	164%	-0.466	0.382	-0.997	-5.62% (inactive)	-0.462 (inactive)	-4.7e-05 (inactive)	0.00565 (inactive)	inactive	29.4% (inactive)
Cc1ccc(-n2c(SCC(=O)NCc3ccco3)nc3nc4c(cc3c2=O)COC(C)(C)C4)cc1	518	-21.3% (inactive)	9.1% (inactive)	176%	0.611	-1.97	0.29	3.97% (inactive)	-0.408 (inactive)	-1.9e-05 (inactive)	0.00603 (inactive)	inactive	17% (inactive)
COc1ccc(-c2nn(C)c(=O)c3ccccc23)cc1NS(C)(=O)=O	373	-6.1% (inactive)	-7.8% (inactive)	104%	-0.517	0.9	-0.714	11.9% (inactive)	-0.509 (inactive)	1.7e-05 (inactive)	0.00473 (inactive)	inactive	-10.8% (inactive)
O=C(c1ccc(=O)oc1)N1CCN(C(c2ccccc2)c2ccccc2)CC1	630	-3.2% (inactive)	-22.1% (inactive)	168%	-0.99	0.461	1.67	-3.95% (inactive)	-0.474 (inactive)	-7.6e-05 (inactive)	0.00524 (inactive)	inactive	4.32% (inactive)
CCN(CC)c1nc(-c2cccc(OC)c2O)nc2ccccc12	624	-3.5% (inactive)	-45.9% (inactive)	171%	-1.06	-1.37	0.629	4.37% (inactive)	-0.5 (inactive)	-9.9e-05 (inactive)	0.005 (inactive)	inactive	15.7% (inactive)
COc1ccc(C(=O)CCN2CCCCCC2)cc1	387	-7.4% (inactive)	-32.1% (inactive)	148%	-0.26	-0.113	-0.00775	5.42% (inactive)	-0.438 (inactive)	-0.000102 (inactive)	0.00485 (inactive)	inactive; toxic	-0.057% (inactive)
CCOC(=O)CSc1nc(N2CCOCC2)c2c(c1C#N)CC(C)(C)N(C)C2	531	-4.6% (inactive)	-19.7% (inactive)	102%	-0.379	0.944	-0.77	1.42% (inactive)	-0.505 (inactive)	4.1e-05 (inactive)	0.00477 (inactive)	inactive	33.8% (inactive)
COC(=O)c1[nH]c2cc(OC)ccc2c1NC(=O)CN1CCN(c2cccc(C)c2)C(C)C1 (configuration not stated)	670	1% (inactive)	-108% (inactive)	166%	-0.376	-0.924	-0.753	-1.12% (inactive)	-0.429 (inactive)	-3.4e-05 (inactive)	0.0042 (inactive)	inactive	4.21% (inactive)
CCOC(=O)CSc1nnc2n(Cc3ccccc3)c(=O)c3c4c(sc3n12)CCC4	364	0.8% (inactive)	49.8% (inactive)	168%	-0.465	-0.253	1.89	13.4% (inactive)	-0.428 (inactive)	-0.000132 (inactive)	0.00471 (inactive)	active; weak signal in gallbladder and intestine	0.799% (inactive)
CCC(CC)c1nc2cc(OC)c(OC)cc2c(=O)o1	581	0.1% (inactive)	-54% (inactive)	126%	-1.01	-1.15	0.697	-4.59% (inactive)	-0.451 (inactive)	-0.000112 (inactive)	0.00503 (inactive)	inactive	0.563% (inactive)
O=C(C1=C(O)C(=O)N(CCCN2CCOCC2)C1c1ccccn1)c1cc2ccccc2o1 (configuration not stated)	558	-4.5% (inactive)	55.2% (inactive)	95.5%	0.823	0.459	-0.11	12.7% (inactive)	-0.441 (inactive)	-0.000374 (active)	0.0054 (inactive)	inactive	23.5% (inactive)
CCOc1ccc2nc(NC(NC(=O)CC)(C(=O)OC)C(F)(F)F)sc2c1 (configuration not stated)	362	-7% (inactive)	-214% (inactive)	195%	-0.714	0.587	0.266	3.42% (inactive)	-0.424 (inactive)	-8.8e-05 (inactive)	0.00487 (inactive)	inactive	-2.07% (inactive)
